Results: ChEMBL document CHEMBL1149296, “Virtual screening of human 5-aminoimidazole-4-carboxamide ribonucleotide transformylase against the NCI diversity set by use of AutoDock to identify novel nonfolate inhibitors” (J Med Chem, 2004)
Calls of active or inactive are those of the source. No cut-off for these calls is given here.

Molecular target: Bifunctional purine biosynthesis protein ATIC (Homo sapiens, UniProt P31939)
Assay: Inhibition of human AICAR Tfase
Summary of the method: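 Human ATIC transformylase activity assay run per the cited earlier method. IC50 measured in a mix of 25 nM ATIC, 50 μM AICAR substrate and 8.5 μM 10-formyltetrahydrofolate cofactor, the cofactor made in-house by a modified literature route. Inhibition mode was also examined with 0.1 mg/mL saponin present.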

Row | Compound | Activity | IC50 [µM] | also measured
1 | CC(C)[C@H](C)/C=C/[C@@H](C)[C@H]1CC[C@H]2C3=CC=C4C[C@@H](O)CC[C@]4(C)[C@H]3CC[C@]12C | inactive |  | 
2 | CC1=NN(c2ccc(S(=O)(=O)O)cc2)C(=O)C1/N=N/c1ccc(S(=O)(=O)Nc2ccccc2)c(C)c1 (stereo not given) |  | 11.6 | 
3 | Cc1cc(N)ccc1/N=N/c1cc(S(=O)(=O)O)c2cccc(S(=O)(=O)O)c2c1 |  | 7.6 | 
4 | Cc1ccc(OS(=O)(=O)c2ccc(/N=N/c3c(C)[nH]n(-c4ccc(Cl)cc4S(=O)(=O)O)c3=O)cc2)cc1 |  | 3.3 | 
5 | C[C@@H]1O[C@@H](O[C@H]2C[C@@H](O)[C@]3(CO)[C@H]4[C@H](O)C[C@]5(C)[C@@H](C6=CC(=O)OC6)CC[C@]5(O)[C@@H]4CC[C@]3(O)C2)[C@H](O)[C@H](O)[C@H]1O | inactive |  | 
6 | C[C@]12CC[C@H]3[C@@H](CCC4=CC(=O)CC[C@@H]43)[C@@H]1CCC2OC1(O)C(=O)c2ccccc2C1=O (stereo not given in full) | inactive |  | 
7 | CN1CCN(c2ccc3[nH]c(-c4ccc5[nH]c(-c6ccc(O)cc6)nc5c4)nc3c2)CC1 | inactive |  | 
8 | C[C@]12CC[C@H]3[C@@H](CCC4=CC(=O)CC[C@@]43C)[C@@H]1CC[C@@H]2C(=O)COS(=O)(=O)c1ccc(Br)cc1 |  | 13.9 | 
9 | Cc1ccc2nc(-c3ccc(NC(=O)c4ccc(N)cc4)c(S(=O)(=O)O)c3)sc2c1 |  | 16.9 | 
10 | O=C(O)C1=C/C(=C/C(c2ccccc2)c2cc(C(=O)O)c(O)c3ccccc23)c2ccccc2C1=O (stereo not given) |  | 204 | 
11 | CC(CC(=O)O)[C@H]1CC[C@@]2(C)[C@@H]3C(=O)C[C@H]4C(C)(C)[C@@H](O)CC[C@]4(C)[C@H]3C(=O)C[C@]12C (single isomer, unassigned) | inactive |  | 
12 | Cc1ccc(S(=O)(=O)Nc2cc([N+](=O)[O-])c3scnc3c2)cc1 |  | 36.1 | 
13 | CC(=O)Nc1ccc(S(=O)(=O)Nc2cnc3ccccc3n2)cc1 |  | 54.7 | 
14 | O=S(=O)(O)c1cc(/N=[N+](\[O-])c2cc(S(=O)(=O)O)c3ccccc3c2)cc2ccccc12 |  | 7.8 | 
15 | COc1ccc(C(=O)O[C@H]2CC[C@@]3(C)[C@@H]4CC[C@H]5[C@]6(O)C[C@H](O)[C@@]7(O)[C@@H](CN8C[C@@H](C)CC[C@H]8[C@@]7(C)O)[C@]6(O)C[C@@]53O[C@]24O)cc1OC [VERATRIDINE] |  | 231 | 
16 | CC(C)(O)/C=C/C(=O)[C@](C)(O)[C@H]1[C@H](O)C[C@@]2(C)[C@@H]3CC=C4[C@@H](C=C(O)C(=O)C4(C)C)[C@]3(C)C(=O)C[C@]12C | inactive |  | 
17 | C[C@H](CCC(=O)O)[C@H]1CC[C@H]2[C@@H]3CC[C@@H]4C[C@@H](O)CC[C@]4(C)[C@H]3C[C@H](O)[C@]12C | inactive |  | 
18 | NS(=O)(=O)c1cccc2cc(/N=N/c3cccc4c(S(=O)(=O)O)cccc34)ccc12 |  | 0.6 | Ki: 0.154 µM
19 | Cc1ccc(S(=O)(=O)N/N=C2/C=C3CC[C@H]4[C@@H]5CC[C@H]([C@H](C)CCCC(C)C)[C@@]5(C)CC[C@@H]4[C@@]3(C)CC2)cc1 |  | 9.6 | 
20 | Nc1cccc2cc(S(=O)(=O)Nc3ccc(C(=O)O)cc3)ccc12 |  | 4.1 | 
21 | CC1CCC2N(C1)CC1C3(O)CC45OC6(O)C(O)CCC4(C)C6CCC5C3(O)CC(O)C13C(C)(O)C23O (stereo not given) | inactive |  | 
22 | O=C(O)c1cc(C(=O)C(=O)c2cc(C(=O)O)c(O)c3ccccc23)c2ccccc2c1O |  | 8.8 | 
23 | O=S(=O)(O)c1ccc(/N=N/c2ccc(/N=N/c3ccc(O)c4cccc(S(=O)(=O)O)c34)cc2)cc1 |  | 11.6 | 
24 | CC1=NN(c2cc(Cl)c(S(=O)(=O)O)cc2Cl)C(=O)C1/N=N/c1ccc(S(=O)(=O)O)cc1 (stereo not given) |  | 20.1 | 
